Source: ChEMBL document CHEMBL4118021, “Studies of TAK1-centered polypharmacology with novel covalent TAK1 inhibitors” (Bioorg Med Chem, 2017)
One block for each molecule: values may come before it. The source made the active and inactive calls. The calls are words filed in the database; no cut-off is given here.

Legend:
[1] = target: Serine/threonine-protein kinase TAO2 (Homo sapiens) (UniProt Q9UL54); test: Inhibition of TAO2 in human SKCO1 cells at 1 uM after 4 hrs using biotin labeled DVKAGNILLSEPGLVK probe by mass-spectrometric analysis relative to control; format: cell-based
Sequence of Serine/threonine-protein kinase TAO2 (Homo sapiens) (Q9UL54 whole entry, the tested form may be a part): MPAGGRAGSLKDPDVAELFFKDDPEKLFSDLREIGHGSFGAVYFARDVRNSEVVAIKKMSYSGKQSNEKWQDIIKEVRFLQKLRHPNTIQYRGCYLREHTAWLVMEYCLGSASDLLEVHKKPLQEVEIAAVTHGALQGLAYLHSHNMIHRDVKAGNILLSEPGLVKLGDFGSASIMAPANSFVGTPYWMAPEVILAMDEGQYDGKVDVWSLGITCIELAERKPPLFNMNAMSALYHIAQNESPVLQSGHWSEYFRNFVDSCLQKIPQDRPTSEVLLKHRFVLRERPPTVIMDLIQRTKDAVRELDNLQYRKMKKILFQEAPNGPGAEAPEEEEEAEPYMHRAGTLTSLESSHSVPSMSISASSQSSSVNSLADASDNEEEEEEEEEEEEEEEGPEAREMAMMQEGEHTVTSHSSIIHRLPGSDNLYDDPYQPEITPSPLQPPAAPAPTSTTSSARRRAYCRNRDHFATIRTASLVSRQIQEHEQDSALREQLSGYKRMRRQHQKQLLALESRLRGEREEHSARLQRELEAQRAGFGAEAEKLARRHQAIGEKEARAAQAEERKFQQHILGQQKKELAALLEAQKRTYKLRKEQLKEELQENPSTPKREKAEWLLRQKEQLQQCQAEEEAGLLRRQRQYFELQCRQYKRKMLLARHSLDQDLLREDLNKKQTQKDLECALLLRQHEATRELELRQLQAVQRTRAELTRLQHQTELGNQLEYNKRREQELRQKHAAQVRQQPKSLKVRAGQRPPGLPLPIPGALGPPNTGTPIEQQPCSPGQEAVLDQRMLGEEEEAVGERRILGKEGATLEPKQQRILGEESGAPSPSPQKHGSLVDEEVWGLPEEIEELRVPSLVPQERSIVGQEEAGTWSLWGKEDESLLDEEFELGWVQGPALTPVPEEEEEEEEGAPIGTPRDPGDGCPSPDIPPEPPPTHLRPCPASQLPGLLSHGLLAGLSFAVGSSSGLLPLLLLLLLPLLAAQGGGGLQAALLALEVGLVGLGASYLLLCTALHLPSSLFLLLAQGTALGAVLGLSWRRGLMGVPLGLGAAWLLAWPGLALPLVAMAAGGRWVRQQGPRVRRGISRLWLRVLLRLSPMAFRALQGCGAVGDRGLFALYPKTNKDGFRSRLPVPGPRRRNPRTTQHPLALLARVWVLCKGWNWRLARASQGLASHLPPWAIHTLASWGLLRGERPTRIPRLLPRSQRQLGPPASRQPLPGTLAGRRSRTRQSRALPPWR

[2] = target: Dual specificity mitogen-activated protein kinase kinase 2 (Homo sapiens) (UniProt P36507); test: Inhibition of full length human MEK2 (1 to 400 residues) expressed in mammalian expression system assessed as enzyme activity at 10 uM by KINOMEScan assay relative to control; set-up: scale not given: the % may be the effect or the level left
Outline: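 In vitro ATP-site competition binding assay (KinomeScan) across a panel of 456 kinases. Compound was tested at 1 and 10 μM. The read-out is the binding inhibition score relative to control.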

[3] = target: T1, Aurora kinase A (Homo sapiens) (UniProt O14965); test: Binding affinity to AURKA in human NCI-H358 cells at 1 uM by mass spectrometry based pull down assay; format: cell-based
T1 sequence (whole entry): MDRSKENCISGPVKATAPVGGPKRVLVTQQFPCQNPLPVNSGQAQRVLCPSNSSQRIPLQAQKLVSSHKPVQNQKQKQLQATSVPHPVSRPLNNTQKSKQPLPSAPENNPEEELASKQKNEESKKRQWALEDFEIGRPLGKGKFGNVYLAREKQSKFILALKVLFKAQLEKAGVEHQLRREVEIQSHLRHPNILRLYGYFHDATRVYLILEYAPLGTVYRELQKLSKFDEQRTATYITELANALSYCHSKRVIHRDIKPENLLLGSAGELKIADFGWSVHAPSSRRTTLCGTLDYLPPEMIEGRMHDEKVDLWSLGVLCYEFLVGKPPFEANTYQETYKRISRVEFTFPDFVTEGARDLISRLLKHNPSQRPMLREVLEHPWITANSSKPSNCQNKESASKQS

[4] = target: Acidic leucine-rich nuclear phosphoprotein 32 family member B (Homo sapiens) (UniProt Q92688); test: Binding affinity to ANP32B in human NCI-H358 cells at 1 uM by mass spectrometry based pull down assay; format: cell-based
Sequence of Acidic leucine-rich nuclear phosphoprotein 32 family member B (Homo sapiens) (Q92688 whole entry): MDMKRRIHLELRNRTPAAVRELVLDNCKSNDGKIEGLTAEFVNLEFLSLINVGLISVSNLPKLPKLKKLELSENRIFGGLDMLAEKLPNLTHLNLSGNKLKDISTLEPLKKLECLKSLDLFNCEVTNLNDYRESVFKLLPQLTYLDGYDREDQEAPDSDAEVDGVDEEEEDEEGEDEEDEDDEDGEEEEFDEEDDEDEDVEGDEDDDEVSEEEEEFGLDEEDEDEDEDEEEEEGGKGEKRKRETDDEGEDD

Beclin-1 (Homo sapiens) = Beclin-1 (Homo sapiens) (UniProt Q14457); test: Binding affinity to BECN1 in human NCI-H23 cells at 1 uM by mass spectrometry based pull down assay; format: cell-based
Sequence of Beclin-1 (Homo sapiens) (Q14457 whole entry): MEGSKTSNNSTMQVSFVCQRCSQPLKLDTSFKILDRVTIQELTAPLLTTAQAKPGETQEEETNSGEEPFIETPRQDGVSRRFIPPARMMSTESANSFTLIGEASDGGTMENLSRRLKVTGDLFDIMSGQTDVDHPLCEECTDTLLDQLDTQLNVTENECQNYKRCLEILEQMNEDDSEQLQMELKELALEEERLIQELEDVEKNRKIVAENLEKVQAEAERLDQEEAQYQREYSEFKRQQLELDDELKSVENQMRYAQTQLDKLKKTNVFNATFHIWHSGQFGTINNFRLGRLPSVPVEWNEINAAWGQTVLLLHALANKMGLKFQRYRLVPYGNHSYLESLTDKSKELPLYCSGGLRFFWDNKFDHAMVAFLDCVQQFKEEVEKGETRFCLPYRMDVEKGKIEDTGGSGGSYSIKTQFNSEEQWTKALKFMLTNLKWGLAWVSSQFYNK

[5] = target: Inter-alpha-trypsin inhibitor heavy chain H2 (Homo sapiens) (UniProt P19823); test: Binding affinity to ITIH2 in human NCI-H358 cells at 1 uM by mass spectrometry based pull down assay; format: cell-based
Sequence of Inter-alpha-trypsin inhibitor heavy chain H2 (Homo sapiens) (P19823 whole entry): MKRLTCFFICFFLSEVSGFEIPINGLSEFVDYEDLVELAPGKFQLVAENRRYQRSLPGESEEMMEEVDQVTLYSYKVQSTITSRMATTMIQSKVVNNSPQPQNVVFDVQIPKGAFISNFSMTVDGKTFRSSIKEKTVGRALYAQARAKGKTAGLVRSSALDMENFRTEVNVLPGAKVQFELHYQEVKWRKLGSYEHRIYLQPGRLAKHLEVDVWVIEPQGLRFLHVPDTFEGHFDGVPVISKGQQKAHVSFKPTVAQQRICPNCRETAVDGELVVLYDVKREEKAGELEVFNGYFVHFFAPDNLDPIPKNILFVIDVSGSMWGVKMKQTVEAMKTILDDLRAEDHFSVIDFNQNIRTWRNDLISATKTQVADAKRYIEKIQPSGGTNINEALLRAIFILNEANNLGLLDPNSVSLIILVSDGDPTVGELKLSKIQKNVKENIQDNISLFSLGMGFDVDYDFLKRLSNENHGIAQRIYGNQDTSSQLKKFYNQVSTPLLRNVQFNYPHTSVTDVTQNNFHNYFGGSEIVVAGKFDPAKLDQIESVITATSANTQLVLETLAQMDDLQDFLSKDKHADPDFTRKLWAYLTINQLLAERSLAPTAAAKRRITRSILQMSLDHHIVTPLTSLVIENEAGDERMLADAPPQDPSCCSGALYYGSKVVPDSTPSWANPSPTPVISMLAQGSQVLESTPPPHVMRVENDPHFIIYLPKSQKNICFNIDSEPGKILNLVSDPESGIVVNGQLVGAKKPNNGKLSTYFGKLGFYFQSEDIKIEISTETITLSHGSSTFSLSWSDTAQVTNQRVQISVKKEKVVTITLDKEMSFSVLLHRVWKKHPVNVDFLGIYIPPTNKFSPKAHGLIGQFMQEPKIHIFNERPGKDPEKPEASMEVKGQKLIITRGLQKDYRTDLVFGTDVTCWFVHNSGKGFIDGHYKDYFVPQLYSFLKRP

[6] = target: Cytosolic iron-sulfur assembly component 2A (Homo sapiens) (UniProt Q9H5X1); test: Binding affinity to FAM96A in human NCI-H23 cells at 1 uM by mass spectrometry based pull down assay; format: cell-based
Sequence of Cytosolic iron-sulfur assembly component 2A (Homo sapiens) (Q9H5X1 whole entry): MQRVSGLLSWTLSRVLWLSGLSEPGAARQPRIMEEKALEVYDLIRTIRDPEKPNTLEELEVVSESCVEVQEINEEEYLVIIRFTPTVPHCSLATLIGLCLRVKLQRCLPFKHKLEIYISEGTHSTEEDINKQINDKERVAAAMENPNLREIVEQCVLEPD

[7] = target: 5'-AMP-activated protein kinase catalytic subunit alpha-1 (Homo sapiens) (UniProt Q13131); test: Binding affinity to PRKAA1 in human NCI-H358 cells at 1 uM by mass spectrometry based pull down assay; format: cell-based
[8] = target: Probable ATP-dependent RNA helicase DDX17 (Homo sapiens) (UniProt Q92841); test: Binding affinity to DDX17 in human NCI-H23 cells at 1 uM by mass spectrometry based pull down assay; format: cell-based
[9] = target: Inter-alpha-trypsin inhibitor heavy chain H2 (Homo sapiens) (UniProt P19823); test: Binding affinity to ITIH2 in human NCI-H23 cells at 1 uM by mass spectrometry based pull down assay; format: cell-based
[10] = target: High mobility group protein B2 (Homo sapiens) (UniProt P26583); test: Binding affinity to HMGB2 in human NCI-H358 cells at 1 uM by mass spectrometry based pull down assay; format: cell-based
Sequence of High mobility group protein B2 (Homo sapiens) (P26583 whole entry): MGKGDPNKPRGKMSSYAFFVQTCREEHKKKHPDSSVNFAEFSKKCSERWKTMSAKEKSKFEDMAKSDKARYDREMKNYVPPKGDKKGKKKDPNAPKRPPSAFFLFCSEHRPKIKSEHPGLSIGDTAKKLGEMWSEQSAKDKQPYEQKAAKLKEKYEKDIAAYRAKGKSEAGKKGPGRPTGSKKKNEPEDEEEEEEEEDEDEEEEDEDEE

[11] = target: Plakophilin-1 (Homo sapiens) (UniProt Q13835); test: Binding affinity to PKP1 in human NCI-H23 cells at 1 uM by mass spectrometry based pull down assay; format: cell-based
Sequence of Plakophilin-1 (Homo sapiens) (Q13835 whole entry): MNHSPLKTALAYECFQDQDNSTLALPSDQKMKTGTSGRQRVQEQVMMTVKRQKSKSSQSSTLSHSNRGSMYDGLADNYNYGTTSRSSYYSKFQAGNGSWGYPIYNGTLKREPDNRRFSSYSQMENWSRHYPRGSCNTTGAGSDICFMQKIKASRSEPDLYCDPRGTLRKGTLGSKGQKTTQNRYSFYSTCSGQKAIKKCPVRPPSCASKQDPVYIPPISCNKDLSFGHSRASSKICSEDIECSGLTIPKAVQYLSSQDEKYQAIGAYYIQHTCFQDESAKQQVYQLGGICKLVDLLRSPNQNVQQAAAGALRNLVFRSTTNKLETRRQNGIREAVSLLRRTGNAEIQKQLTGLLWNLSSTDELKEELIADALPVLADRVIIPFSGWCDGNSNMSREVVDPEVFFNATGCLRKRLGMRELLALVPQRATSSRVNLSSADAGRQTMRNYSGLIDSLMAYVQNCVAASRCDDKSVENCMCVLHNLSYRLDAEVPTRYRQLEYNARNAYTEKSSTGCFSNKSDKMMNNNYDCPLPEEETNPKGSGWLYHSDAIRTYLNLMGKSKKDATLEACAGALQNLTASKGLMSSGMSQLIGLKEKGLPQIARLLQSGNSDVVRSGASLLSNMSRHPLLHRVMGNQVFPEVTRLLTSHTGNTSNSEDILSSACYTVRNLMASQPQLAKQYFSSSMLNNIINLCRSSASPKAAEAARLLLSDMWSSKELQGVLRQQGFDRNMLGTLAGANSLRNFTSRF

[12] = target: Isocitrate dehydrogenase [NAD] subunit alpha, mitochondrial (Homo sapiens) (UniProt P50213); test: Binding affinity to IDH3A in human NCI-H358 cells at 1 uM by mass spectrometry based pull down assay; format: cell-based
[13] = target: Actin-related protein 2/3 complex subunit 2 (Homo sapiens) (UniProt O15144); test: Binding affinity to ARPC2 in human NCI-H23 cells at 1 uM by mass spectrometry based pull down assay; format: cell-based
[14] = target: Ras GTPase-activating-like protein IQGAP1 (Homo sapiens) (UniProt P46940); test: Binding affinity to IQGAP1 in human NCI-H23 cells at 1 uM by mass spectrometry based pull down assay; format: cell-based
[15] = target: Glutamate--cysteine ligase catalytic subunit (Homo sapiens) (UniProt P48506); test: Binding affinity to GCLC in human NCI-H358 cells at 1 uM by mass spectrometry based pull down assay; format: cell-based
Sequence of Glutamate--cysteine ligase catalytic subunit (Homo sapiens) (P48506 whole entry): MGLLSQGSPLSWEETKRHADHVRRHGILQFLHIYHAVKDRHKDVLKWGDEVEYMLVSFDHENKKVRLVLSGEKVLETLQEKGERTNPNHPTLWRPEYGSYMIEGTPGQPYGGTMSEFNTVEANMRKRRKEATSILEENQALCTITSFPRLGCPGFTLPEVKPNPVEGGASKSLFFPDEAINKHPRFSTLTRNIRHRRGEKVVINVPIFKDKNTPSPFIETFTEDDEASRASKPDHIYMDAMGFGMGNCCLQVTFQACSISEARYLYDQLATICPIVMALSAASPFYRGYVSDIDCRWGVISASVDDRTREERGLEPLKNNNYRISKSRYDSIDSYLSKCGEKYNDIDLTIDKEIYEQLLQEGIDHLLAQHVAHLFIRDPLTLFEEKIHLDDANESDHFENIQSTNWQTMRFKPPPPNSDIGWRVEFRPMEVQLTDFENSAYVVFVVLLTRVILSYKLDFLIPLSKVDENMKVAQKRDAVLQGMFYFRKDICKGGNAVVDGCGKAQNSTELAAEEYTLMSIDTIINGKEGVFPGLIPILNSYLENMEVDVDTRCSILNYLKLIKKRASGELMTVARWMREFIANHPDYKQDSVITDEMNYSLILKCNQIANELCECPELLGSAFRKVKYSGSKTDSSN

[16] = target: F-actin-capping protein subunit alpha-1 (Homo sapiens) (UniProt P52907); test: Binding affinity to CAPZA1 in human NCI-H358 cells at 1 uM by mass spectrometry based pull down assay; format: cell-based
[17] = target: Pyrroline-5-carboxylate reductase 1, mitochondrial (Homo sapiens) (UniProt P32322); test: Binding affinity to PYCR1 in human NCI-H358 cells at 1 uM by mass spectrometry based pull down assay; format: cell-based
Sequence of Pyrroline-5-carboxylate reductase 1, mitochondrial (Homo sapiens) (P32322 whole entry): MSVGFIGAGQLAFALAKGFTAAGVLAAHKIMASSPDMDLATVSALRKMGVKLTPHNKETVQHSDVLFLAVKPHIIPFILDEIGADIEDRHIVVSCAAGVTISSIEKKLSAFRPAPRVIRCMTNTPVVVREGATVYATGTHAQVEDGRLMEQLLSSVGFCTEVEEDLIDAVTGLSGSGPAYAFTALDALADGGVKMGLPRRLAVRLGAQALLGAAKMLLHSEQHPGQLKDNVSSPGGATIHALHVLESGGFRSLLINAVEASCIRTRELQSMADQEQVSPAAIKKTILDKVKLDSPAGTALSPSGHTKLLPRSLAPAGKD

[18] = target: 182 kDa tankyrase-1-binding protein (Homo sapiens) (UniProt Q9C0C2); test: Binding affinity to TNKS1BP1 in human NCI-H358 cells at 1 uM by mass spectrometry based pull down assay; format: cell-based
[19] = target: T2, Mitogen-activated protein kinase kinase kinase 7 (Homo sapiens) (UniProt O43318); test: Inhibition of TAK1 in RA patient-derived synovial fibroblasts assessed as inhibition of poly(I:C)-induced cytokine secretion at 3 uM preincubated for 3 hrs followed by poly(I:C) stimulation measured after 18 hrs by sandwich immunoassay
T2 sequence (whole entry): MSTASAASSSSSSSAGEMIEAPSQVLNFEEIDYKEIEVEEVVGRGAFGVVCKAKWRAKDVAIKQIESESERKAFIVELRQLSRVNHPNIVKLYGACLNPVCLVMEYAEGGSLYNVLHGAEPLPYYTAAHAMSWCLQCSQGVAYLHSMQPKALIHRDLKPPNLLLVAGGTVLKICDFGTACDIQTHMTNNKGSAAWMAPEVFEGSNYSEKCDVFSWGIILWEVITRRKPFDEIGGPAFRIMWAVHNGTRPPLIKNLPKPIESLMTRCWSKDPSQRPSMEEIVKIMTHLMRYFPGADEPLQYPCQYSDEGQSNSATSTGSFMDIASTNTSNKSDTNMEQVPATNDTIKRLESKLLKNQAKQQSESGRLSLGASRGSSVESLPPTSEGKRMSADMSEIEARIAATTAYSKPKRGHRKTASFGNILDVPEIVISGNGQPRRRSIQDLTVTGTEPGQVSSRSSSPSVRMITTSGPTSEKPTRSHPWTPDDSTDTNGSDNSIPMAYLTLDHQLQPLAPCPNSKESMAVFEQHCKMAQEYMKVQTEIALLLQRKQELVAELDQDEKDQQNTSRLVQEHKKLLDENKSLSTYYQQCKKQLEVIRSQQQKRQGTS
Outline: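 Primary RA synovial fibroblasts (donor RA2159) seeded 1000 cells/well and grown ~24 h at 37 °C, 5% CO2. Starved overnight in basal medium, then ~4 h in basal medium with 0.1% BSA. Two adjacent wells pooled per replicate, in biological duplicate. Supernatants diluted 1:3 and run on Luminex 27-plex/21-plex sandwich immunoassays for 48 analytes, with spiked-ligand and mock-supernatant background controls.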

SMILES: COc1cc(O)c2c(c1)/C=C/C[C@H](O)[C@H](O)C(=O)/C=C\C[C@H](C)OC2=O
inhibition [1]: -2.5%
Activity [2]: 0.05%

Activity [3]: Active
Activity [4]: Active
Activity (Beclin-1 (Homo sapiens)): Active
Activity [5]: Active
Activity [6]: Active
Activity [7]: Active
Activity [8]: Active
Activity [9]: Active
Activity [10]: Active
Activity [11]: Active
Activity [12]: Active
Activity [13]: Active
Activity [14]: Active
Activity [15]: Active
Activity [16]: Active
Activity [17]: Active
Activity [18]: Active
SMILES: C=CC(=O)Nc1ccccc1Nc1nc(Nc2ccc(N3CCN(CCOCCOCCOCCNC(=O)CCCC[C@@H]4SC[C@@H]5NC(=O)N[C@@H]54)CC3)cc2)ncc1Cl

SMILES: C=CC(=O)Nc1ccccc1Oc1nc(Nc2cnn(CCOC)c2)ncc1Cl
inhibition [19]: Active
